Data from ChEMBL document CHEMBL4196108, “5-Aroylindoles Act as Selective Histone Deacetylase 6 Inhibitors Ameliorating Alzheimer's Disease Phenotypes” (J Med Chem, 2018).
Activity calls are given as the source filed them. The calls are words filed in the database; no cut-off is given here.

Legend:
[1] = Ratio of drug level in brain to plasma in Sprague-Dawley rat at 50 mg/kg, po after 1 hr; assay type: ADME, organism-based; conditions: read-out: BPR
[2] = target: T1, Protein deacetylase HDAC6 (Homo sapiens) (UniProt Q9UBN7); assay: Inhibition of HDAC6 in human SH-SY5Y cells transfected with pCAX FLAG APP and pRK5-EGFP-Tau P301L plasmids assessed as increase in polyubiquitinated protein level at 0.01 to 1 uM after 24 hrs by immunoblot analysis; assay type: cell-based
T1 sequence (whole entry): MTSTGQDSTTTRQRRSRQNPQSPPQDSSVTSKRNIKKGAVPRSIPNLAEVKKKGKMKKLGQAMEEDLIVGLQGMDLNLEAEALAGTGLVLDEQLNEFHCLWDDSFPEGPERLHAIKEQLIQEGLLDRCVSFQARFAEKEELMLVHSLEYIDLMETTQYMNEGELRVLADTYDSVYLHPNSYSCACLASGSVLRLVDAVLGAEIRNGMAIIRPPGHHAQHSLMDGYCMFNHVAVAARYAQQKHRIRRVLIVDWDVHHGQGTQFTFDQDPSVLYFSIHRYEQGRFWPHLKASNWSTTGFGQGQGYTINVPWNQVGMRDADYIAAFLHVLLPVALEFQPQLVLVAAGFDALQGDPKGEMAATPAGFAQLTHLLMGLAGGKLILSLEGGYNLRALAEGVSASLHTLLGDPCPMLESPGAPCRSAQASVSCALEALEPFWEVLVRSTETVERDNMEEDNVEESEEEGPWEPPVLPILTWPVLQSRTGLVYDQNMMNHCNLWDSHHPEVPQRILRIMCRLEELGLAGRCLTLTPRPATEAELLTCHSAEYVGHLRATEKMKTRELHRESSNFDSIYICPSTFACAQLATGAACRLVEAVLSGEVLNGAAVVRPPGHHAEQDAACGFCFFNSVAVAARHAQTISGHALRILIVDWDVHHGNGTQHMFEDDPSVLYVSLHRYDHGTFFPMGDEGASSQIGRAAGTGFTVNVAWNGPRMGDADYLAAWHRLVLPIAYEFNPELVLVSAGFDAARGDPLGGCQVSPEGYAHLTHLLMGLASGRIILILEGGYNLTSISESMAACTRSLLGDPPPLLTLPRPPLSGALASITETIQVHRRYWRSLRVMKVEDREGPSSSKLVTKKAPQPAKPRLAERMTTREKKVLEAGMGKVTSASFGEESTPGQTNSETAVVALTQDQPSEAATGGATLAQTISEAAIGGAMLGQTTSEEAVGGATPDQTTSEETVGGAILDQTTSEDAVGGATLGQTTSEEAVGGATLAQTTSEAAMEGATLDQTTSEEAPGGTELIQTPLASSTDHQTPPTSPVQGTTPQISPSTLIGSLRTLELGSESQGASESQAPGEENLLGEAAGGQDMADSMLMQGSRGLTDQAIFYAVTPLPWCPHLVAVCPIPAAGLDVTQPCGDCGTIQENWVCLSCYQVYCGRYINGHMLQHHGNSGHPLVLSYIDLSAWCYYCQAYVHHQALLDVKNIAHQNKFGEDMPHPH
In short: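 SH-SY5Y cells transfected 24 h with APP695/Tau P301L plasmids, then treated; whole lysates immunoblotted for polyubiquitin complexes.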

[3] = Toxicity in Balb/c mouse assessed as survival rate at 1000 mg/kg, ip qd administered for 6 days followed by 1 week recovery (reference value: 100%); assay type: organism-based; conditions: in vivo
Rattus norvegicus = assay: Reversal of scopolamine-induced spatial memory impairment in Wistar rat assessed as reduction in escape latency in hidden platform at 25 mg/kg, po administered once daily for 1 week followed by scopolamine challenge 90 mins prior to test by Morris water maze test; assay type: functional, organism-based
In short: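 Male Wistar rats, 7 weeks old, dosed orally at 25 mg/kg in 1% carboxymethyl cellulose/0.5% Tween 80 once daily. Scopolamine 1 mg/kg i.p. 90 min before test trial (controls excluded). Morris water maze (hidden platform escape latency), elevated plus maze (started at open-arm end, time to closed arm), then CA1 phospho-tau Ser396/Ser404 immunohistochemistry.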

[4] = target: T2, Protein deacetylase HDAC6 (Mus musculus) (UniProt Q9Z2V5); assay: Inhibition of HDAC6 in mouse Neuro-2a cells transfected with pCAX FLAG APP and pRK5-EGFP-Tau P301L plasmids assessed as increase in HSP70 protein expression 1 uM after 24 hrs by Western blot analysis; assay type: cell-based
T2 sequence (whole entry): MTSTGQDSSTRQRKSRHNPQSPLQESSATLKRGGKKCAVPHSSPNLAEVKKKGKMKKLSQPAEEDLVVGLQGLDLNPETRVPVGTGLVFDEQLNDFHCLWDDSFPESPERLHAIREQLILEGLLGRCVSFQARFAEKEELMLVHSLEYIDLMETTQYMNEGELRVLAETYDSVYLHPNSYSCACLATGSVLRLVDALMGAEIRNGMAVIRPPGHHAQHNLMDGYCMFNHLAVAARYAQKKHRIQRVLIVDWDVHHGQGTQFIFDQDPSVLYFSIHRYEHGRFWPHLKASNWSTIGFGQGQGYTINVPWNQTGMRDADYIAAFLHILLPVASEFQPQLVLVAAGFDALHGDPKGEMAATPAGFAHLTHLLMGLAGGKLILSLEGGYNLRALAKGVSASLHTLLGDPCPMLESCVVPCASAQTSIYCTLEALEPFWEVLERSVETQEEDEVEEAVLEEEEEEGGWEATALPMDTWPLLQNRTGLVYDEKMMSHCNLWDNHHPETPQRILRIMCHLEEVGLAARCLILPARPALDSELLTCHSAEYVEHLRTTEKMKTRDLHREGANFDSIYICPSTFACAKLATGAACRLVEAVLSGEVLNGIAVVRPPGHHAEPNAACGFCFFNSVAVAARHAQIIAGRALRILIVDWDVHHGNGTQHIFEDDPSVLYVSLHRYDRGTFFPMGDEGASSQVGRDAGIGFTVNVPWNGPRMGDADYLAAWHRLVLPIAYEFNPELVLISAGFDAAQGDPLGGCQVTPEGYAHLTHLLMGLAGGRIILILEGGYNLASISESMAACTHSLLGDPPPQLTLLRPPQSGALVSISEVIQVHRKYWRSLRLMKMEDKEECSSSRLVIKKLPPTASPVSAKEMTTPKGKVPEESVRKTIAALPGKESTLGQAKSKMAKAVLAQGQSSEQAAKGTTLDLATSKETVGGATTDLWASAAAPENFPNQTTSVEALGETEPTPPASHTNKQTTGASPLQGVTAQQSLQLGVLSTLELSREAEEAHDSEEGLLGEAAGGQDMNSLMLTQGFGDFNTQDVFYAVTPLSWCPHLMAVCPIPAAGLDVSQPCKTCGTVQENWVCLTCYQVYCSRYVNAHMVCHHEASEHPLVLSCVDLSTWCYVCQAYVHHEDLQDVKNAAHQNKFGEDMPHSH
In short: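 SH-SY5Y and Neuro-2a cells cotransfected 24 h with APP695/Tau P301L plasmids, treated 24 h at 1 µM (ACY-1215 reference). 30 µg lysate immunoprecipitated overnight at 4 °C with anti-HDAC6 or anti-acetyl-lysine antibodies plus protein A/G beads, run on 8% SDS-PAGE, probed for Hsp90; Hsp70 by immunoblot. Three independent experiments.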

COc1ccc(C(=O)c2ccc3c(ccn3Cc3ccc(C(=O)NO)cc3)c2)cc1
Kp at 1 h [1]: 1.19 | inhibition [2]: Active | survival [3]: 100% | Activity (Rattus norvegicus): Active | inhibition [4]: Active
